# Screens (PubChem BioAssay)
# TRPC6 activator = mouse TRPC6 channel activators, primary screen, cell-based, HEK293, membrane potential dye | 310,000 tested, 0.13% active | HEK293-TRPC6 membrane potential dye fluorescence; hits give high values | B-score at 10 µM | AID 2550, 2010;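 active means B-score of the integrated fluorescence ratio above library mean plus 3 SD, and starting fluorescence ratio within library mean plus 5 SD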;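 further: higher score means more depolarization so channel activation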
# Target sequence (Q61143 whole entry, looked up): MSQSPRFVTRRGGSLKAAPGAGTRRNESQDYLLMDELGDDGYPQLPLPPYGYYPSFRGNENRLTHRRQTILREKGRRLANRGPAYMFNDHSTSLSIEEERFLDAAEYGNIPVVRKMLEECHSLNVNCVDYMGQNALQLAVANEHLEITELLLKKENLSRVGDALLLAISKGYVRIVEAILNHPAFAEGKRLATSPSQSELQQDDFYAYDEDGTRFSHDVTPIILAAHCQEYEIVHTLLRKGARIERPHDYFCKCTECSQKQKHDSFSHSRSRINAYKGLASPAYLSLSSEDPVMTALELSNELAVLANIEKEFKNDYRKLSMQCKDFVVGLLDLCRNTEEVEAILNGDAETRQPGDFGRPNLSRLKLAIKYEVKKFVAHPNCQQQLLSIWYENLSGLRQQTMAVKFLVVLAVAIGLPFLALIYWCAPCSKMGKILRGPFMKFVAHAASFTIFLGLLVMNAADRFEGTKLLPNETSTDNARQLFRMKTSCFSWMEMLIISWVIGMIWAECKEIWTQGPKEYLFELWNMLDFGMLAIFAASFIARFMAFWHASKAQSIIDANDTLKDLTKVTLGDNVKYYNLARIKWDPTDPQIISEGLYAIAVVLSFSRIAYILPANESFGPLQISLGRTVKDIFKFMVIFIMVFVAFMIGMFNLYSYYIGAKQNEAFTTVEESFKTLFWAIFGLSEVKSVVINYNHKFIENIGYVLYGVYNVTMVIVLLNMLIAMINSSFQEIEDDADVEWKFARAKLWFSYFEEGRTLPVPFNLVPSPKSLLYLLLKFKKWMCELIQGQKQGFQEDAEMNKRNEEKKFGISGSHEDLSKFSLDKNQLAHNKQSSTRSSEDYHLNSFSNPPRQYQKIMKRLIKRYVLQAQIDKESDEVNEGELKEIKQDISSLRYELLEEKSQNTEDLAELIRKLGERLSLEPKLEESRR
# TRPC4 PAM = positive allosteric modulators of TRPC4, primary screen, cell-based, mouse TRPC4beta, HEK293 mu-opioid, Fluo-4 calcium; Short transient receptor potential channel 4 (Mus musculus), Q9QUQ5; DAMGO EC20, Fluo-4 Ca2+ flux; hits give high values; B-score at 10 µM; 310,000 tested, 0.42% active; AID 2227, 2009;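 active means B-score of calcium response area above 5 SD of library B-scores, with initial fluorescence ratio within 5 SD of library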;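 further: B-score of integrated fluorescence ratio over time as area under calcium response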
# TRPC4 agonist = activators of mouse TRPC4 channel, primary screen, Fluo4 calcium, HEK293 TRPC4beta/mu-opioid cells; Short transient receptor potential channel 4 (Mus musculus), Q9QUQ5; Fluo4 calcium fluorescence; hits give high values; B-score at 10 µM; 310,000 tested, 0.49% active; AID 2237, 2010;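 active means B-score above 5 SD of library B-scores, and initial fluorescence ratio not above library mean plus 5 SD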;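 further: positive B-score marks a calcium rise read as TRPC4 activation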
#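 System – HEK293 cells stably co-expressing mouse TRPC4beta and mu-opioid receptor · Signal – Fluo4 calcium-sensitive dye fluorescence, kinetic, 1 Hz baseline · Benchmarks – buffer (low) and maximal DAMGO (high) · Read-out – B score of integrated fluorescence ratio per well · Incubation – dye loading 45 min room temperature, 110 s kinetic read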
# TRPC4 block = inhibitors of mouse TRPC4 channel, primary screen, Fluo4 calcium, HEK293 TRPC4beta/mu-opioid cells; B-score at 10 µM; Short transient receptor potential channel 4 (Mus musculus), Q9QUQ5; AID 2247, 2010; 300,000 tested, 0.39% active; DAMGO-evoked Fluo4 calcium flux; hits give low values;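 active means B-score over 3 SD under the library average, no early fluorescence shift, positive overall ratio signal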
#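 System: stable TRPC4beta/mu-opioid receptor HEK293 cells; Dosing: single-point compound dosing; Measured by: Fluo4 Ca2+ flux fluorescence; Read-out basis: per-well B score of integrated baseline-normalized Fluo4 ratio.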
# TRPC6 inh = mouse TRPC6 channel inhibitors, primary screen, cell-based, HEK293, membrane potential dye | Short transient receptor potential channel 6 (Mus musculus), Q61143 | ACh-evoked depolarization; hits give low values | B-score at 10 µM | 310,000 tested, 1.1% active | AID 2553, 2010;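 active means B-score under library mean minus 3 SD, initial fluorescence not abnormally high, positive integrated signal ratio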;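 further: B-score derived from integrated fluorescence ratio over the kinetic read; more negative B-score means stronger inhibition of depolarization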
# HEK293 MPD ctr = parental HEK293 membrane potential modulation, confirmation, counter-screen for TRPC6 modulator project, cell-based; shares compounds with TRPC6 inh; membrane potential dye fluorescence; membrane potential signal change, % at 10 µM; 2,400 tested, 51% active;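 active means membrane potential signal moves up or down beyond 5 SD from buffer-only wells, on both duplicate plates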
# HEK293 MPD ctr 2 = second check of TRPC6 modulator effects in parental HEK293 cells. shares compounds with TRPC6 inh. membrane potential dye fluorescence; after compound, maximal acetylcholine stimulation. inhibition, % at 10 µM. 2,400 tested, 14% active;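 active means membrane potential signal drops by more than 5 SD from the mean control signal, in both duplicate plates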;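 further: plate controls were acetylcholine ECmax control wells for no effect and buffer only wells for full effect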
# TRPC4 ctr mod = TRPC4 modulation by TRPC6 hit compounds, confirmation, selectivity assay for TRPC6 modulator project, cell-based, HEK293 TRPC4/mu-opioid, membrane potential dye, mouse; membrane potential fluorescence; AID 488927, 2010; shares compounds with TRPC6 inh; 2,400 tested, 69% active; percent change from control (negative = decrease, positive = increase), % at 10 µM;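 active means membrane potential signal moved up or down beyond 5 SD of buffer control wells, in both duplicate plates, actives on both sides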;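 further: plate controls were assay buffer wells for no effect and DAMGO maximal-effect wells for full effect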
# TRPC4 ctr inh 2 = second check of whether TRPC6 modulators also affect mouse TRPC4 | inhibition, % at 10 µM | HEK293 TRPC4/mu-opioid, membrane potential dye fluorescence; stimulated with maximal-effect DAMGO | AID 488928 | 2,400 tested, 55% active | shares compounds with TRPC6 inh;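 active means drop in membrane potential signal beyond 5 SD of the control wells in both duplicate plates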;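 further: TRPC4 counter screen for TRPC6 hits run under conditions tuned for TRPC6 not TRPC4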
# TRPC6 block conf = mouse TRPC6 channel inhibitors, confirmation, HEK293 cells, membrane potential dye, duplicate; shares compounds with TRPC6 inh; ACh-evoked depolarization; inhibition, % at 10 µM; 3,300 tested, 43% active; AID 488960, 2010;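 active means fluorescence ratio falls more than 5 SD below the full-stimulation control mean, in both duplicate runs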;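 further: integrated fluorescence ratio of peak minus minimum over baseline after agonist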
# TRPC6 act confirm = mouse TRPC6 channel activators, confirmation, HEK293 cells, membrane potential dye, duplicate; shares compounds with TRPC6 inh; HEK293-TRPC6 membrane potential dye fluorescence, FDSS; activation, % at 10 µM; 2,800 tested, 11% active;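 active means ratio signal rise beyond 5 SD above unstimulated control wells' mean, seen in both duplicate runs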;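 further: plate controls were buffer EC0 wells for no effect and acetylcholine ECmax response for full effect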
# An asterisk follows results filed as active; i = inactive; / = no result shown; + = active, no number. Rows were chosen to be rich in hits. Some 2.3% of all compounds tested hit in one or more screens of this group.
SMILES,TRPC6 activator,TRPC4 PAM,TRPC4 agonist,TRPC4 block,TRPC6 inh,HEK293 MPD ctr,HEK293 MPD ctr 2,TRPC4 ctr mod,TRPC4 ctr inh 2,TRPC6 block conf,TRPC6 act confirm
CN(C)CC/C=C1/c2ccccc2Sc2ccc(Cl)cc21,i,i,i,i,-5.3*,i,i,9.0%*,54%*,48%*,i
CCN(CC)CCn1c2c(c(SCC(=O)Nc3nc4ccccc4s3)nc1=O)CCC2,i,i,i,i,i,/,/,/,/,/,/
CC1(C)SC2c3ccccc3C(=O)N2[C@@H]1C(=O)NCCCN1CCOCC1 (stereo partly drawn),i,i,i,i,-5.1*,i,i,11%*,i,i,/
Nc1cc(=O)[nH]c(SCC(=O)c2ccc(O)cc2O)n1,i,i,i,i,i,/,/,/,/,/,/
CCC(NC(=O)Nc1nnc(C(F)(F)F)s1)(C(F)(F)F)C(F)(F)F,i,i,i,i,-6.1*,/,/,/,/,/,/
CCCCC1CCC(C(=O)N(CC(C)C)c2c(N)n(Cc3ccccc3)c(=O)[nH]c2=O)CC1 (stereo not drawn),i,i,i,i,i,/,/,/,/,/,/
COc1ccc(N2CCN(c3cc(C)nc4ccc(OC)cc34)CC2)cc1,i,i,i,i,-5.6*,-228%*,i,-42%*,65%*,62%*,i
Cc1nnc(C)c2c(C)n(C(C)c3ccccc3)c(C)c12 (stereo not drawn),i,i,i,i,i,/,/,/,/,/,/
CC(C)CC(NC(=O)c1ccccc1)C(=O)OCC(=O)Nc1ccc(S(N)(=O)=O)cc1 (stereo not drawn),i,i,i,i,i,/,/,/,/,/,/
CCCNC(=O)c1c(O)c2cccc3c2n(c1=O)CCC3,i,i,i,i,i,/,/,/,/,/,/
COc1ccc2c(c1)N(C)/C(=C1/SC(=NCc3ccccc3)N(c3ccccc3)C1=O)S2,i,i,i,i,-6.5*,i,i,i,i,i,i
Cc1cc(C)c(C#N)c(Nc2ccc3c(c2)OCCO3)n1,i,i,i,i,i,/,/,/,/,/,/
CCN(CC)CCN1c2ccccc2Sc2ccc3ccccc3c21,i,i,i,i,-6*,i,i,i,i,i,i
C#CCn1cc(/C=N/Nc2nc3ccccc3[nH]2)c2ccccc21,i,i,i,i,-7.8*,-190%*,80%*,-40%*,91%*,74%*,i
